In ChEMBL document CHEMBL2380204, “Discovery of a new HIV-1 inhibitor scaffold and synthesis of potential prodrugs of indazoles” (Bioorg Med Chem Lett, 2013):
pEC50: −log10 of the molar value. ≈ marks a conversion by molar mass, not a printed value.

How the values were obtained:
[1] = Therapeutic index, ratio of TC50 for human MT4 cells to EC50 for Human immunodeficiency virus 1 NL43 infected in human MT4 cells; assay type: cell-based; settings: read-out: TI
Outline: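 Index calculated as TC50/EC50. TC50 and EC50 are each the mean of two experiments.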

[2] = Cytotoxicity against human MT4 cells by WST1 assay; assay type: cell-based; settings: read-out: TC50 (the source's name)
Outline: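 TC50 defined as 50% toxic concentration. Values are the mean of two experiments, with SD normally under 20%.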

[3] = test system: Human immunodeficiency virus 1; assay: Antiviral activity against 0.0005 MOI Human immunodeficiency virus 1 NL43 infected in human MT4 cells assessed as protection against virus-induced cytopathicity after 4 days by WST1 assay; assay type: functional, organism-based; settings: Human immunodeficiency virus 1, NL43, MT4, 96 h
Outline: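 Antiviral EC50 defined as 50% effective concentration. Values are the mean of two experiments, with SD normally under 20%.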

[4] = Chemical stability in phosphate buffer after 40 mins at pH 7.4; assay type: physicochemical; settings: pH 7.4, 40 min
Outline: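 Compound incubated in phosphate buffer at pH 7.4 and 37 °C for 40 min. Hydrolysis monitored.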

Plasma = assay: Prodrug activation in 80% phosphate buffered human plasma assessed as compound remaining after 40 mins at pH 7.4; assay type: cell-free; settings: pH 7.4, 40 min
Outline: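 Incubated in phosphate-buffered 80% human plasma at pH 7.4 and 37 °C. Percent of compound remaining measured at 40 min, along with time-dependent formation of the parent indazole.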

[5] = Aqueous solubility in phosphate buffer at pH 7.4; assay type: physicochemical
Outline: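 Aqueous solubility measured in phosphate buffer at pH 7.4 as a preliminary screen. Reported in µM.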

[6] = Metabolic stability in mouse liver microsomes after 40 mins by LC-MS/MS analysis; assay type: ADME, Microsome; settings: read-out: Stability

Stability [4]	Stability (Plasma)	solubility [5]	remaining at 40 min [6]	SMILES	selectivity ratio [1]	CC50 [2]	pEC50 [3]
				Clc1ccccc1-c1cnc(Nc2ccc3[nH]ncc3c2)o1	> 11	> 100 µM	5.05
Stable	35%	60 µM (≈ 26.5 µg/mL)		O=C(O)CCC(=O)OCn1ncc2cc(Nc3ncc(-c4ccc(Cl)cc4)o3)ccc21			
				Clc1ccc(-c2cnc(Nc3ccc4[nH]ncc4c3)o2)cc1Cl	> 2.9	> 100 µM	4.46
				COc1cccc(-c2nc(Nc3ccc4[nH]ncc4c3)c3c(F)cccc3n2)c1	10		4.96
				O=[N+]([O-])c1ccc(N2CCCC(Nc3ccc4[nH]ncc4c3)C2)c(F)c1 (configuration not stated)	10		4.89
				O=C(NCc1ccc([N+](=O)[O-])cc1F)Nc1ccc2[nH]ncc2c1	15		5.22
			9%	c1ccc(-c2cnc(Nc3ccc4[nH]ncc4c3)o2)cc1	> 45	> 90 µM	5.70
	Stable	66 µM (≈ 32.3 µg/mL)		O=C(O)c1ccccc1C(=O)OCn1ncc2cc(Nc3ncc(-c4ccc(Cl)cc4)o3)ccc21			
				COc1cc(-c2cnc(Nc3ccc4[nH]ncc4c3)o2)ccc1Cl	53	80 µM	5.82
		0.2 µM (≈ 0.0621 µg/mL)	83%	Clc1ccc(-c2cnc(Nc3ccc4[nH]ncc4c3)o2)cc1	> 30	> 90 µM	5.52
				COc1ccc(-c2cnc(Nc3ccc4[nH]ncc4c3)o2)cc1	> 1	> 100 µM	4.00
				Clc1cccc(-c2cnc(Nc3ccc4[nH]ncc4c3)o2)c1	> 1.9	> 100 µM	4.27
				COc1ccccc1-c1cnc(Nc2ccc3[nH]ncc3c2)o1	> 1	> 100 µM	4.00
				COc1ccc(-c2cnc(Nc3ccc4[nH]ncc4c3)o2)cc1OC	50	21 µM	6.38
				COc1cccc(-c2cnc(Nc3ccc4[nH]ncc4c3)o2)c1	> 45	> 90 µM	5.70
				c1cc2[nH]ncc2cc1Nc1ncc(-c2ccc3c(c2)OCO3)o1	31	83 µM	5.57
